Drawing on ChEMBL document CHEMBL1142672 (J Med Chem, 2005), this text covers Effect and Ki for 6 molecules.

In assay [1] the target is Phosphodiesterase 3 (Homo sapiens) (UniProt Q14432+Q13370). Put plainly: Inhibition of [3H]cAMP binding to human phosphodiesterase 3 at 30 uM; Inactive. The assay is classed as protein assay. Summed up: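 Enzyme isolated from freshly collected human platelets. [3H]cAMP SPA kit assay, substrate at 200 nM (near Km under assay conditions). Compounds tested at 30 µM.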
The target of assay [2] is T1, 3',5'-cyclic-AMP phosphodiesterase 4D (Homo sapiens, UniProt Q08499). Kind of assay: Inhibition of [3H]cAMP binding to recombinant human Phosphodiesterase 4DE (PDE4DE) in baculovirus expression system.
The target of assay [3] is 3',5'-cyclic-AMP phosphodiesterase 4B (Homo sapiens, UniProt Q07343). Kind of assay: Inhibition of [3H]cAMP binding to recombinant human Phosphodiesterase 4BL (PDE4BL) in baculovirus expression system.
Assay [4] addresses cGMP-specific 3',5'-cyclic phosphodiesterase (Homo sapiens) (UniProt O76074). Kind of assay: Inhibition of [3H]cGMP binding to human Phosphodiesterase 5 at 30 uM; Inactive.
Assay [5] concerns the target 3',5'-cyclic-AMP phosphodiesterase 4A (Homo sapiens, UniProt P27815). Put plainly: Inhibition of [3H]cAMP binding to recombinant human Phosphodiesterase 4AL (PDE4AL) in baculovirus expression system.
Assay [6] has as its target T1, 3',5'-cyclic-AMP phosphodiesterase 4D. Kind of assay: Inhibition of [3H]cAMP binding to recombinant human Phosphodiesterase 4D5 (PDE4D5) in baculovirus expression system.
The target of the next assay is Phosphodiesterase 4 (Homo sapiens, UniProt P27815+Q08499+Q07343+Q08493). Put plainly: Inhibition of [3H]cAMP binding to human lung Phosphodiesterase 4. The assay is classed as protein assay.
The target in assay [7] is T1, 3',5'-cyclic-AMP phosphodiesterase 4D. Put plainly: Inhibition of [3H]cAMP binding to recombinant human Phosphodiesterase 4D3 (PDE4D3) in baculovirus expression system.

Molecules are shown by their SMILES. Activity calls are given as the source filed them. The calls are words filed in the database; no cut-off is given here.

Chain of 3',5'-cyclic-AMP phosphodiesterase 4A (P27815 whole entry): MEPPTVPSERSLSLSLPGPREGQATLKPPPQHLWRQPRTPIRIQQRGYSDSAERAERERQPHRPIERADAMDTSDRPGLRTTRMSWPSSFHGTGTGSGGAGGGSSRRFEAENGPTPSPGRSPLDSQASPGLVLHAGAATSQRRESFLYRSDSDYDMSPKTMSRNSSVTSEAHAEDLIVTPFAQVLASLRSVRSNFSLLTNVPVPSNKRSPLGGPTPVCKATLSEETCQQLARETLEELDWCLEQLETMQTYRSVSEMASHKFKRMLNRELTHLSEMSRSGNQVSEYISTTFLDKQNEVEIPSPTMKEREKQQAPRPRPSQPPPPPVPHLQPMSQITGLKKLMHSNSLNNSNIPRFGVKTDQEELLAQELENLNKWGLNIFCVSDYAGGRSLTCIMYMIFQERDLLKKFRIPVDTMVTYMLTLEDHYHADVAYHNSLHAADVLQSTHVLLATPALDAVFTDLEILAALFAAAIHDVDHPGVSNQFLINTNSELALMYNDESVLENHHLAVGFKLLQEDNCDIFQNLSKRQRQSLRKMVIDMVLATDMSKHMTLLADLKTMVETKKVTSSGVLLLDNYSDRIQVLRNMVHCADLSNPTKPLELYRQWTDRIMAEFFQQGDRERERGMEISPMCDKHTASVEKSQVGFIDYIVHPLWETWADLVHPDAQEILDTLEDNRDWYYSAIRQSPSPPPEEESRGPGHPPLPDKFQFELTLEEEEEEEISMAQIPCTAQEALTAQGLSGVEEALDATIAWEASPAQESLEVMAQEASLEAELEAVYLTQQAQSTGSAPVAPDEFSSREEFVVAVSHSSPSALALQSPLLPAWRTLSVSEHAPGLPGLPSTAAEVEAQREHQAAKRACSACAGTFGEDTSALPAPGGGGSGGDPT
T1 sequence (Q08499 whole entry): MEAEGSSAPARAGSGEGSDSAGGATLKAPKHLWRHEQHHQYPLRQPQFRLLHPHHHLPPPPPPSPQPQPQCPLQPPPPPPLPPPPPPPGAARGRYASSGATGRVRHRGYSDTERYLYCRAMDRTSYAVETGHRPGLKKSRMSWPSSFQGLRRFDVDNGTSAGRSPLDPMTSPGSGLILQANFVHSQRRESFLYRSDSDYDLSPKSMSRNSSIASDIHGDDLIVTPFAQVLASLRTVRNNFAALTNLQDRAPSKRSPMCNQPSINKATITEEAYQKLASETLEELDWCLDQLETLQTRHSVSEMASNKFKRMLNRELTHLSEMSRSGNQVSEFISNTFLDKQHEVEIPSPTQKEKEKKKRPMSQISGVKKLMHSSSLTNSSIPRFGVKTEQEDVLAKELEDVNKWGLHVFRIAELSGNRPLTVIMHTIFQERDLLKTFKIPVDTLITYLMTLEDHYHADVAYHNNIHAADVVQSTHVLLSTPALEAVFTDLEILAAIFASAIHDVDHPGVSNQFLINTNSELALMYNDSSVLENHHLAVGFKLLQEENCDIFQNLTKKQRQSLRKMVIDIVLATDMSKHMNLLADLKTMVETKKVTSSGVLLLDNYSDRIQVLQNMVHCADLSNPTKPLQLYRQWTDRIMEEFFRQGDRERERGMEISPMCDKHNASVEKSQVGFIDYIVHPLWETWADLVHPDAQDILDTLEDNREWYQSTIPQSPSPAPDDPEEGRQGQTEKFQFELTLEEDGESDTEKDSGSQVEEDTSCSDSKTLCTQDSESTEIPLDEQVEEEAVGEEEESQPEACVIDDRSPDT
Chain of 3',5'-cyclic-AMP phosphodiesterase 4B (Q07343 whole entry): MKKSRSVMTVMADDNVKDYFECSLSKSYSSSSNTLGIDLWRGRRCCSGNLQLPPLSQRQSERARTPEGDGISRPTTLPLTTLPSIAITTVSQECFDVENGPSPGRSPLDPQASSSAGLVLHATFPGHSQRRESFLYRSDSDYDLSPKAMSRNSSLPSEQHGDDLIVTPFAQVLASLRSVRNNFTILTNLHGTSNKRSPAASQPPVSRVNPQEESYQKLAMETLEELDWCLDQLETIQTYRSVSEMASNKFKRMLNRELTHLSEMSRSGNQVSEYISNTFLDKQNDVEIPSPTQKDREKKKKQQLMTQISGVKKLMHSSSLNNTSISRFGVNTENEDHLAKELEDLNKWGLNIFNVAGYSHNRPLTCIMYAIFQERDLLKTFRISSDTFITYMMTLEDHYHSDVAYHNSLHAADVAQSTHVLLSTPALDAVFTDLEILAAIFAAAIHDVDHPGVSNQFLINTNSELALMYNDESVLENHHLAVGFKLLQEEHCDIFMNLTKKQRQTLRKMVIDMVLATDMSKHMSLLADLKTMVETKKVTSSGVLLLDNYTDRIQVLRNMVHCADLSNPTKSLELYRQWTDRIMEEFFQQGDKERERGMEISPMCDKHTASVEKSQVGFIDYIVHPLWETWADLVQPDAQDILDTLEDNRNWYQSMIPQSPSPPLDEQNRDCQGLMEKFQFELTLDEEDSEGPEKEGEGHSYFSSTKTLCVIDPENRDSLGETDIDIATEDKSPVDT

Usually Ki stands for a dissociation constant, usually derived from enzyme kinetics or from competition with a known ligand. `COc1ccc(Cn2cnc(N)c3nc(C(C)(C)COc4ccc(C(=O)O)cc4)nc2-3)cc1OC1CCCC1`: the Effect result in assay [1] and in assay [4] was “inactive” each time. The Ki in assay [2] is over 50000 nM; in assay [3] it was over 50000 nM; in assay [5] it was over 50 µM; in assay [6], over 50000 nM; on Phosphodiesterase 4 it was 5230 nM; in assay [7], 4300 nM.

For the molecule `CC1CC(=O)NN=C1c1ccc(-n2ccnc2)cc1` (stereo not given) [CI-930], the Ki was over 50000 nM in assay [2]; over 50000 nM in assay [3]; over 50 µM in assay [5]; over 50000 nM in assay [6]; over 50000 nM in assay [7].

Regarding `COC(=O)c1ccc(OCC(C)(C)c2nc3c(N)ncn(Cc4ccc(OC)c(OC5CCCC5)c4)c-3n2)cc1`, the Effect entry in assay [1] and in assay [4] was “inactive” throughout. Further, the Ki is 246 nM in assay [2]; 5.2 nM in assay [3]; 0.103 µM in assay [5]; 5.5 nM in assay [6]; 9.3 nM at Phosphodiesterase 4; 3 nM in assay [7].

On to `COc1ccc(Cn2cnc(N)c3nc(C(C)(C)COc4ccc(C(N)=O)cc4)nc2-3)cc1OC1CCCC1`, for which the Effect result in assay [1] and in assay [4] was “inactive” in each case. Further, the Ki in assay [2] came to 312 nM; in assay [3], 7.6 nM; in assay [5] it was 0.155 µM; in assay [6] it was 4.9 nM; at Phosphodiesterase 4, 25 nM; in assay [7] it was 8 nM.

With `COc1cccc(OC[C@H](C)c2nc3c(N)ncn(Cc4ccc(OC)c(OC5CCCC5)c4)c-3n2)c1`, the Effect entry in assay [1] and in assay [4] was “inactive” each time. For the same molecule, the Ki in assay [2] came out at 5050 nM; in assay [3] it was 430 nM; in assay [5], 5.2 µM; in assay [6] it was 322 nM; at Phosphodiesterase 4 it was 1470 nM; in assay [7] it was 493 nM.

Take `CCNc1ncn(Cc2ccc(OC)c(OC3CCCC3)c2)c2nc(C(C)C)nc1-2`: the Effect result in assay [1] and in assay [4] was “inactive” each time. The Ki in assay [2] was 2890 nM; in assay [3], 270 nM; in assay [5], 3.9 µM; in assay [6] it was 141 nM; at Phosphodiesterase 4, 436 nM; in assay [7], 172 nM.
